# Experimental data taken from the RNAGym collection of RNA variant scans (doi:10.1126/science.aae0568).
# Fewer inactive variants are shown than the library holds.
# B1: tRNA (parent)
# chain: GUUCCGUUGGCGUAAUGGUAACGCGUCUCCCUCCUAAGGAGAAGACUGCGGGUUCGAGUCCCGUACGGAACG
# Variants of: B1
# Assay: yeast fitness relative to wild type (ratio to wild type); higher = fitter; tRNA-Arg(CCU), competitive growth, 37 C, YPD
# Outline: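 Start and end populations of a pooled competition were compared by 100-nucleotide paired-end sequencing of gene amplicons. The Saccharomyces cerevisiae strains carried tRNA-Arg(CCU) gene variants at the native genomic locus, synthesised with a 3% per-site mutation rate at 69 sites, and competed in YPD at 37°C for 24 hours in six parallel replicates. Darwinian fitness relative to wild type was based on the change in genotype frequencies. Genotypes required ≥ 100 starting reads, and estimates < 0.5 were set to 0.5.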
row,Variant,yeast fitness
1,C4U C29A C31G A42C A45U G51C,≤ 0.5
2,C4U C5A C33U C66U,≤ 0.5
3,C4U A15G A65U,0.69
4,C4U C5G C29G C31G A37C A57G C66A,≤ 0.5
5,C4U A36C C49U G58A,0.612
6,C4U A21C C24U G38A,≤ 0.5
7,C4U A36U A40C G68A,≤ 0.5
8,C4U C11U G25C G41A G58C,≤ 0.5
9,C4U C22G U35C,0.641
10,C4U A20C A40U C55G,0.578
11,C4U C22U C66U,0.624
12,C4U C24A U47G,≤ 0.5
13,C4U A42G A69C,0.636
14,C4U C5A A21G A43U C46U G51C C55U A65C,≤ 0.5
15,C4U C29U A36U A65U,0.557
16,C4U A40U,0.898
17,C4U A40C,0.835
18,C4U A15C,0.763
19,C4U C30U,0.931
20,C4U C30G,0.801
21,C4U C11G G18A G23C U47G G50A,≤ 0.5
22,C4U A21C C27U G63A A65G,≤ 0.5
23,C4U C30A U64C,0.92
24,C4U C30A G67C,0.731

row,Variant,yeast fitness
1,C4U A14U C33G A69U,≤ 0.5
2,C4U C11U A57G,0.684
3,C4U C24G G58C,≤ 0.5
4,C4U C5G A20G C29U G48C G63C,≤ 0.5
5,C4U C5G A15U C22G C30U U53G G58A U59A,0.603
6,C4U C24A C31A A40U A42C C49A,≤ 0.5
7,C4U C22A C27U A69U,0.512
8,C4U C24U C66U A70C,0.51
9,C4U C27G A45C C55U C66A,≤ 0.5
10,C4U C24U G56A C60A,≤ 0.5
11,C4U A15U U64C A65G,≤ 0.5
12,C4U C11G G18C U47A A69U,0.699
13,C4U C22G G67A,0.689
14,C4U C22G C60G,≤ 0.5
15,C4U A21G U32A A40C C46A C62U G67A,≤ 0.5
16,C4U C30A A36G,0.839
17,C4U C22U G25A C31U C60G A70G,≤ 0.5
18,C4U C11U A65U,0.669
19,C4U C11G C30G U47C,≤ 0.5
20,C4U A20U G50A G52A C60U C61G,≤ 0.5
21,C4U C30A A65G G67C,≤ 0.5
22,C4U C24U A36C C49U,≤ 0.5
23,C4U A21C G41U,0.625
24,C4U C5U A36U,0.625

row,Variant,yeast fitness
1,C4U C5U G18A G25A C33U G48A G52A A69U,≤ 0.5
2,C4U A14U C30A U54G A65C,0.634
3,C4U C29A A36C A40U G51A,0.588
4,C4U A20C A65C,0.719
5,C4U A45G G51A G67A,≤ 0.5
6,C4U C11G C22G C55G G63C,≤ 0.5
7,C4U C27U U32C,0.615
8,C4U C5G C29U,0.541
9,C4U A36U C55A,0.659
10,C4U A36C C46U,≤ 0.5
11,C4U C11G C55U G58A,≤ 0.5
12,C4U C5A C60G,≤ 0.5
13,C4U C24A C30G,0.554
14,C4U C11A G12A G48A G67A,≤ 0.5
15,C4U C30A U53C A70G,≤ 0.5
16,C4U A42U C49G,0.543
17,C4U A37U A70C,0.676
18,C4U A36U G52A,≤ 0.5
19,C4U A40G C62U,0.667
20,C4U C11U G25C G41A A57C G58A,≤ 0.5
21,C4U C5G U16C C24G A42C,0.504
22,C4U C30A C55G,0.549
23,C4U C11G A42G C49U A70U,≤ 0.5
24,C4U C30G G51C G56U A65G,≤ 0.5

row,Variant,yeast fitness
1,C4U A42C A45G C49U C66A,≤ 0.5
2,C4U C29U G39C,0.536
3,C4U C22U C34A,0.548
4,C4U C24A U59A,0.65
5,C4U C5G C27A,≤ 0.5
6,C4U C11G G41A,≤ 0.5
7,C4U C27U U53G,≤ 0.5
8,C4U C11A U28G C31U G51C,≤ 0.5
9,C4U A15C G67C,0.54
10,C4U C11U A15G,0.713
11,C4U C29G G38C,0.621
12,C4U C5A U13A C31U C34U,0.544
13,C4U A20C C49U C61A,≤ 0.5
14,C4U A65G C66U,0.787
15,C4U C11G A45U C61G,0.518
16,C4U A36C G48A,0.71
17,C4U C29G A37C C46G,≤ 0.5
18,C4U A57C C61U A70U,≤ 0.5
19,C4U A15C C62G,≤ 0.5
20,C4U A36G G44C C49U,0.631
21,C4U C5G U16C C24G A42U A43G,≤ 0.5
22,C4U A15C C29U U54C C61G G63A,≤ 0.5
23,C4U C5G G10A C24U A36C G56A,0.651
24,C4U A70U,1.02

row,Variant,yeast fitness
1,C4U A70C,0.989
2,C4U C5G C29U A65G,≤ 0.5
3,C4U A21C U59C,≤ 0.5
4,C4U A20C C29U,0.715
5,C4U A37U,0.676
6,C4U C24G U35C A57G,≤ 0.5
7,C4U C27U C33A A45C U54A,≤ 0.5
8,C4U C30A A42U,0.529
9,C4U C30A A42C,0.582
10,C4U A21G G52A G63A,≤ 0.5
11,C4U C24G C55G U64A,≤ 0.5
12,C4U C11G C49U C61A,≤ 0.5
13,C4U A65C A70G,0.75
14,C4U C5G U28C,0.783
15,C4U C22U C31U C60G,0.545
16,C4U C30A C46G C49U,0.57
17,C4U C5A U13A C31U C34U C55A G58A,≤ 0.5
18,C4U C5U G18A G25A C33U G48A G52A A65C G68A,≤ 0.5
19,C4U C22U C33U A42C,0.668
20,C4U C24U G56C,0.505
21,C4U A14U C33U C49G C55A,≤ 0.5
22,C4U C11A C27A C62A,≤ 0.5
23,C4U C11A A37C A57G,≤ 0.5
24,C4U A57U U59C,0.54

row,Variant,yeast fitness
1,C4U C11G C29U U35C,≤ 0.5
2,C4U C22U C31A U32C A43U,≤ 0.5
3,C4U C24G A43G G63U U64A,≤ 0.5
4,C4U A37G C46U,0.54
5,C4U A20C C22U U47A C62U,0.753
6,C4U C29A G41A,≤ 0.5
7,C4U C11U U28A C29G G51A G56A G67C,≤ 0.5
8,C4U A15G C22U A69U,≤ 0.5
9,C4U A42G A57U,0.551
10,C4U A15G U16C,0.728
11,C4U A20G C27A G52A,≤ 0.5
12,C4U C22U C31U A57U,≤ 0.5
13,C4U C5A U13A C31U C34U C66U,≤ 0.5
14,C4U A43U C55G G67A,0.804
15,C4U A21C C24U G38A G63C,≤ 0.5
16,C4U A20C G51C A57G,≤ 0.5
17,C4U A15C A43U,≤ 0.5
18,C4U C5A A36U G39C A65C,≤ 0.5
19,C4U A37U C49U,0.563
20,C4U A45U C66U,0.656
21,C4U C5G U7C C24G A43C,≤ 0.5
22,C4U C30A G38C C61A,≤ 0.5
23,C4U A36U U47C,≤ 0.5
24,C4U C30A U35C,0.77

row,Variant,yeast fitness
1,C4U A15U U53A C62A,≤ 0.5
2,C4U A57G C61U,0.675
3,C4U C22U C24G A37G,≤ 0.5
4,C4U C22G G56A,0.76
5,C4U C27G G63A,≤ 0.5
6,C4U A36G G44C,0.765
7,C4U C29A C61G A70U,0.588
8,C4U C24U A43G,0.555
9,C4U A40G A42G A57C C66U,≤ 0.5
10,C4U A40C A70G,≤ 0.5
11,C4U A15G G23C A37U A65U,0.57
12,C4U A43G C46U,0.994
13,C4U C5A C46U,0.655
14,C4U A15C G51A,≤ 0.5
15,C4U A15C G51C,≤ 0.5
16,C4U C11U A45C G48A G56C,≤ 0.5
17,C4U C24U A36C G63C C66G,≤ 0.5
18,C4U C5U C46G,0.515
19,C4U C5G U28C A65G,0.562
20,C4U A21G C46A G67A,0.63
21,C4U A20G A40U A70G,≤ 0.5
22,C4U A36G,1.02
23,C4U A36U,0.82
